Screens deposited in PubChem by The Scripps Research Institute Molecular Screening Center.
The list is not random: actives were taken first. Their share in the collection is about 3%.
S1P1 ag pot: S1P1 (human) agonism or agonism potentiation; S1P1 CRE-bla cells, forskolin, beta-lactamase FRET, potentiator mode; S1P1 agonist co-added at EC20, 2 nM; 100% = saturating reference agonist, 0% = basal; 0.57% of 56,000 active; activation, % at 9.5 µM; AID 449;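 active = activation above a cutoff set at the mean activation of all tested compounds plus 3 SD, cut at about 54% in these data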;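 also: forskolin at 4 µM as EC80 and the EC20 agonist is SEW2871; 100% = SEW2871 at its EC100 plus forskolin at EC80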
5-HT1A blocker: antagonists of human 5-HT1a serotonin receptor. P08908. CHO 5-HT1a Ga15 NFAT-bla reporter, antagonist mode. inhibition, % at 10 µM. 0.68% of 62,000 active. AID 612;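 active = inhibition above the mean of all tested compounds plus 3 SD, cut at about 43% in these data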;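 also: receptor stimulated by 5-CT agonist at 100 nM near EC80; beta-lactamase reporter measured by ratiometric fluorescence of a cleavable substrate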
Target sequence (P08908 whole entry, looked up): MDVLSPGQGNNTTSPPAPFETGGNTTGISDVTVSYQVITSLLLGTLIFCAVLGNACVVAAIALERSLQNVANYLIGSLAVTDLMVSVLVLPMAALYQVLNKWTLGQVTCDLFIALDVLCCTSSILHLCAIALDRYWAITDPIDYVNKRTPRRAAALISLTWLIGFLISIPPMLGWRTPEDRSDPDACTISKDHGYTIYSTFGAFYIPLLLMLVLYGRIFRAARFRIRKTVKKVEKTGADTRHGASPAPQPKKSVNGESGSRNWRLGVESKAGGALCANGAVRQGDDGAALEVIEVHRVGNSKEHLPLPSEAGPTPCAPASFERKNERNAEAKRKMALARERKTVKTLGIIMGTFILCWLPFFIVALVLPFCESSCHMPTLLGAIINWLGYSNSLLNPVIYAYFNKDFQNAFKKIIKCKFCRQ
HTR1E antagonist: 5-HT1E (human) receptor antagonism. P28566. inhibition, % at 6 µM. CHO 5-HT1E Ga15 NFAT-bla reporter, FRET, antagonist. AID 571. 0.99% of 65,000 active;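 active = inhibition above a set limit, the mean inhibition across every tested compound plus 3 SD, cut at about 29% in these data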;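 also: signal is the 460 over 535 nm emission ratio of beta-lactamase substrate; 0% = agonist plus DMSO wells and 100% = wells without agonist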
HTR1A agonist: agonists of human 5-HT1a serotonin receptor; P08908; CHO 5-HT1a Ga15 NFAT-bla reporter, FRET ratio; 0% basal, 100% maximal reference agonist; activation, % at 10 µM; 0.56% of 65,000 active;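 active = activation above the screen-wide mean activation plus 3 SD, cut at about 19% in these data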;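 also: 0% = DMSO wells and 100% = 5-CT at EC100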
S1P3 ag: activates the human S1P3 receptor. Q99500. S1P3 NFAT-BLA reporter cells, agonism, FRET ratio; relative to 1 µM S1P, basal subtracted. activation, % at 4.5 µM. 0.1% of 60,000 active;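 active = activation above the screen-wide mean plus 3 SD, cut at about 4.5% in these data, passing the limit was not always enough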
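Measure – % activation relative to 1 µM S1P (100%), per plate · System – stable CHO line with human S1P3, Gα16, NFAT-BLA reporter · Timing – cells plated overnight, compound 4 h 37 °C, substrate 2 h RT · Technique – fluorescent BLA substrate, ex 405 nm, em 460/535 nm ratio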
5HT1E ag: activates the human 5-HT1E serotonin receptor. CHO 5-HT1E Ga15 NFAT-bla reporter, FRET; 0% DMSO wells, 100% control agonist wells. activation, % at 6 µM. 0.69% of 65,000 active. AID 574;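 active = activation above a set limit, the screen-wide mean activation plus 3 SD, cut at about 8.5% in these data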;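 also: 100% = positive control agonist at 1 µM giving full maximal response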
Starred values were filed as active, the others as inactive; . = not tested or not shown.

SMILES | S1P1 ag pot | 5-HT1A blocker | HTR1E antagonist | HTR1A agonist | S1P3 ag | 5HT1E ag
Cn1c(=O)oc2cc(S(=O)(=O)NC(Cc3ccccc3)C(=O)N3CCCCC3)ccc21 (configuration not stated) | -9 | -10 | -5 | 0 | 0 | 0
CCOC(=O)C1CCCN(c2c(N3CCc4ccccc4C3)c(=O)c2=O)C1 (configuration not stated) | -16 | -5 | -3 | -1 | 0 | 0
Cc1c(C(=O)OC2CCCC2)[nH]c2c1C(=O)CC(c1ccco1)C2 (configuration not stated) | 34 | 62* | 85* | 0 | -1 | -1
Cc1ccc(-n2ncc3c(N4CCN(c5ccccc5)CC4)ncnc32)c(C)c1 | -7 | . | 51* | 1 | -5 | 1
Cc1cccc(NC(=O)C2CCCN(C(=O)Nc3ccccc3)C2)c1C (configuration not stated) | 1 | 0 | 5 | 0 | 0 | 88*
Cc1nn(C)c(C)c1NS(=O)(=O)c1ccccc1 | -24 | -10 | 6 | -1 | 0 | 0
Cc1nc2c(sc3nc4c(cc32)COC(C)(C)C4)c(=O)n1CC(=O)NCc1ccco1 | . | 17 | 31* | -3 | . | 0
COc1ccc(/C=N\n2nnc3ccccc32)cc1 | 29 | 4 | -3 | -4 | 0 | 0
COc1cccc(OCC(O)CN2CCC(Cc3ccccc3)CC2)c1 (configuration not stated) | 2 | 52* | -1 | 9 | -1 | 1
Cc1cc(/C=N/n2cnnc2)c(C)n1-c1ccc(Cl)cc1Cl | -8 | 32 | 40* | -2 | -2 | 0
CC(C)(C)N1C(=O)Cc2c1nc(N)c1c(N)nc(N3CCCCC3CO)c(C#N)c21 (configuration not stated) | -40 | 53* | 34* | -1 | 0 | 0
Cc1cc(C2C(=O)CC(=O)CC2c2ccccc2)on1 (configuration not stated) | -3 | 7 | 6 | -1 | 0 | 12*
Fc1cccc(-c2cc3nc4c(c(N5CCC6(CC5)OCCO6)n3n2)CCCC4)c1 | . | -3 | 17 | -1 | . | -1
Cc1ccc(CNC(=O)c2cc3c(=O)n4ccccc4nc3n(Cc3ccco3)c2=N)cc1 | -61 | . | 5 | 4 | 4 | 1
COc1ccc(C2=CC(c3ccc(OC)c(OC)c3)n3nnnc3N2)c(OC)c1 (configuration not stated) | -57 | 6 | 29* | 0 | 0 | 0
CCCNC(=O)c1c(N)n(-c2cccc(OC)c2)c2nc3ccccc3nc12 | -151 | -26 | -11 | 42* | 2 | 8.7*
CCOC(=O)Cc1csc(NC(=O)c2ccc(Br)s2)n1 | 66* | 18 | 12 | -2 | -1 | -2
Cn1c(=O)cc(OCC(=O)NCCCN2CCN(c3cccc(Cl)c3)CC2)c2ccccc21 | -9 | 28 | 2 | 1 | 0 | 9.3*
CCC(C)Nc1nc(SC(C(C)=O)C(C)=O)nc(N(C)C)n1 (configuration not stated) | -27 | -18 | -3 | 1 | 2 | 1
Cc1cc(OCC(=O)NCCCN(C)C)cc(C)c1Br | -1 | 4 | -6 | 1 | -2 | -1
Cc1cc(NC(=O)COC(=O)c2ccc(S(=O)(=O)N3CCCc4ccccc43)cc2)no1 | -7 | 11 | 32* | -4 | -1 | -1
CC(C)COC(=O)NCCOC(=O)Nc1cccc(Cl)c1 | 70* | 6 | -2 | -3 | -1 | 0
C=CCc1ccccc1OCC(O)CN1CCN(c2ccc(OC)cc2)CC1 (configuration not stated) | -36 | 81* | 11 | -1 | 0 | 0
O=S(=O)(Nc1ncccc1O)c1ccc(Cl)cc1 | 10 | 8 | -4 | 0 | -1 | -1
CC(=O)N1C=CN(C(C)=O)C(c2cn(C)c3ccccc23)C1c1cn(C)c2ccccc12 (configuration not stated) | 69* | 29 | -6 | -3 | -2 | -1
SMILES | S1P1 ag pot | 5-HT1A blocker | HTR1E antagonist | HTR1A agonist | S1P3 ag | 5HT1E ag
Cc1ccccc1-c1nc(CS(=O)(=O)CC(=O)Nc2cc(F)ccc2F)c(C)o1 | 30 | 1 | -3 | -3 | 0 | 0
O=C(CN1C(=O)c2cccc3cccc1c23)Nc1cccnc1 | . | 4 | -2 | 0 | . | 0
Cn1c(C(=O)NCCCN2CCN(c3ccccc3F)CC2)cc2c(=O)[nH]c3ccccc3c21 | -24 | 75* | 4 | 18 | -1 | 25*
Cc1cc(C)nc(N2CCN(c3nc(C)nc4c3oc3ccccc34)CC2)n1 | . | 5 | -9 | 0 | . | -1
Cc1sc(-n2c(C)cc(/C=N/n3cnnc3)c2C)c(C#N)c1C | 8 | . | 12 | -1 | -1 | 0
Cn1c(=O)c2c(nc(Oc3ccc4c(c3)OCO4)n2Cc2ccc(F)cc2)n(C)c1=O | -3 | . | 5 | 4 | -3 | -1
Nc1cccc2cnccc12 | 20 | 30 | 33* | -2 | -2 | 0
CCOC(=O)c1nnn(-c2nonc2N)c1COc1cc(C)c(Cl)c(C)c1 | -8 | 49* | 12 | -6 | -2 | -1
C=CCSc1nnc2nc3c(nn12)c1cc(C)ccc1n3CC=C | -20 | 0 | 15 | 1 | 0 | 0
O=C(Cn1c(SCC(=O)NC2CCCC2)nnc1-c1ccncc1)Nc1ccc2c(c1)OCO2 | 5 | 1 | 12 | 1 | 0 | -1
O=C(c1cc(-c2ccccc2)on1)N1CCN(C(=O)c2ccco2)CC1 | -26 | 7 | -3 | -4 | 0 | 0
Cc1ccc(-n2nc3c([n+]2[O-])CCc2c-3no[n+]2[O-])cc1 | 41 | 73* | 74* | -5 | -2 | -2
Cc1ccc(CNC(=O)c2cc3c(=O)n4cccc(C)c4nc3n(CC3CCCO3)c2=N)cc1 (configuration not stated) | -36 | -15 | -18 | 3 | 1 | 2
COC(=O)C1=C(N)Oc2cc(C)n(CCCn3ccnc3)c(=O)c2C1c1cccc(Cl)c1 (configuration not stated) | -9 | -22 | -6 | -2 | 0 | 1
COc1ccccc1N1CCN(C/C=C/c2ccc(N(C)C)cc2)CC1 | -20 | 79* | -18 | -1 | -1 | 9.7*
CCCCOC(=O)Nc1ccc(S(=O)(=O)Nc2nc(C)cc(C)n2)cc1 | 2 | . | 11 | 6 | -1 | 12*
O=P(O)(O)COc1ccccc1P(=O)(c1ccccc1)c1ccccc1 | -19 | 1 | -7 | 0 | 1 | 0
CCc1ccc(-c2nc(-c3ccncc3)no2)cc1 | 76* | 2 | -6 | 0 | -1 | 0
Clc1ccc(-n2nnnc2SCc2c(-c3ccccc3)nc3sccn23)cc1 | 25 | -2 | 1 | 3 | -1 | 0
Cc1nc(SCC(=O)NCc2ccco2)c2c(C)c(C)sc2n1 | -7 | -6 | 6 | -1 | 1 | 0
